Test results taken from article PMC9762201 (Current Research in Pharmacology and Drug Discovery, 2022).
“Also recorded” adds a separate entry of the source.

What was measured:
[1] = biological target: T1, α1A-AR (Homo sapiens, UniProt P35348); type: binding
T1 sequence (P35348 1-466): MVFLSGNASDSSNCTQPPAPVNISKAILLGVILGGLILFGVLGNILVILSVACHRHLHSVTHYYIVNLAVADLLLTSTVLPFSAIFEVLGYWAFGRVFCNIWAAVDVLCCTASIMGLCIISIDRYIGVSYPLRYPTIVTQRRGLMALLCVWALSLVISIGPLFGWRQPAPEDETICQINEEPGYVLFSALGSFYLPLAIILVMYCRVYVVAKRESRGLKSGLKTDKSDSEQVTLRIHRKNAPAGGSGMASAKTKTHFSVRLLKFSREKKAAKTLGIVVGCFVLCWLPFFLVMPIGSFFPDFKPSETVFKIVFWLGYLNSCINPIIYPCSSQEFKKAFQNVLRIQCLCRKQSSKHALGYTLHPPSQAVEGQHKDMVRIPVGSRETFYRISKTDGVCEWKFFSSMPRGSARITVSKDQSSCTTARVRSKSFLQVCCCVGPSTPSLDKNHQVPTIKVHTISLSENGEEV

[2] = test system: α1B-AR; type: binding; settings: 0.5 mM GTP
[3] = biological target: T2, α1D-AR (Homo sapiens, UniProt P25100); type: binding
T2 sequence (P25100 1-572): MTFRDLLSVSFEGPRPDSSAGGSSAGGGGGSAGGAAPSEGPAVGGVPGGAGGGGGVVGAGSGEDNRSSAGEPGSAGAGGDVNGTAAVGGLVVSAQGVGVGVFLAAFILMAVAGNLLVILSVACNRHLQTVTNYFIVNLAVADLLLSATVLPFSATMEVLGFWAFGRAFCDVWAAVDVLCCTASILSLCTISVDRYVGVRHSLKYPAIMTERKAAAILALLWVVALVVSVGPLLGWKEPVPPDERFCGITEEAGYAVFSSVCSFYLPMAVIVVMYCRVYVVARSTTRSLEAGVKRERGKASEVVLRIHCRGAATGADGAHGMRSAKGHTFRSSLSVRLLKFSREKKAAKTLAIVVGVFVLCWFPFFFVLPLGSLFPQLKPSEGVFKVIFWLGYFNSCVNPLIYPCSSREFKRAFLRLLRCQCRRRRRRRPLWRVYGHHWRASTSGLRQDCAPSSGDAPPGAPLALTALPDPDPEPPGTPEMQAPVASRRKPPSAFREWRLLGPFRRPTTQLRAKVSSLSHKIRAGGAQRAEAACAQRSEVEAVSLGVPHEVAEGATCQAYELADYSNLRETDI

[4] = biological target: T3, α2A-AR (Homo sapiens, UniProt P08913); type: binding; settings: Cos-1 membranes
T3 sequence (P08913 1-465): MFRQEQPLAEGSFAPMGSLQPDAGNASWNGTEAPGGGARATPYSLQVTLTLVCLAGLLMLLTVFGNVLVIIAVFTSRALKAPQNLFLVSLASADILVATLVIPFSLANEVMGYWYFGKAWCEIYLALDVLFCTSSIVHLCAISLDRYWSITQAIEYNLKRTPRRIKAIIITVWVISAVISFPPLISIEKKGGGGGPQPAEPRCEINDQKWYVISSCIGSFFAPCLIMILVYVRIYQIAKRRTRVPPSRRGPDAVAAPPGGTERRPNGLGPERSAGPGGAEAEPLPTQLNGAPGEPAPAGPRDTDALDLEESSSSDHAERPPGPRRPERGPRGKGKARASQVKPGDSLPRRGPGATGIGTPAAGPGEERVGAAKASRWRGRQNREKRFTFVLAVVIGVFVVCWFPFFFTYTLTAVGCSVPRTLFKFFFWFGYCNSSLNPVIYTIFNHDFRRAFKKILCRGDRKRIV

[5] = biological target: 5-HT7A (Homo sapiens, UniProt P34969); assay: Psychoactive Drug Screening program GPCR binding screen, 5-HT7A
Sequence of 5-HT7A (P34969 1-445 isoform P34969-2): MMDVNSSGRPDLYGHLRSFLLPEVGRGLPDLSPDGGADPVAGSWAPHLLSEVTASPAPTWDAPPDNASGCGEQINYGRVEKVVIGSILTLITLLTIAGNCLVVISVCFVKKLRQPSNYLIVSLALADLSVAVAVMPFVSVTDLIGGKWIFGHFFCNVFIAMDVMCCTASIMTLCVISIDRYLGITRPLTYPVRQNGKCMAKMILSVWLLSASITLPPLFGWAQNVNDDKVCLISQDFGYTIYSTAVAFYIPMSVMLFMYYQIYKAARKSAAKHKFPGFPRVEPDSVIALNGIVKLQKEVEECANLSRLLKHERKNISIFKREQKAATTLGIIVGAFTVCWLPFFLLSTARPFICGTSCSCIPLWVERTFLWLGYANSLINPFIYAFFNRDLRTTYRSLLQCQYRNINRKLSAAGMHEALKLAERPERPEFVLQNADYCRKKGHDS

[6] = test system: α1A-AR; assay: cAMP assay and PAM assay in Rat-1 fibroblasts expressing α1A-AR; type: cell-based
[7] = test system: α1B-AR; assay: cAMP assay in Rat-1 fibroblasts expressing α1B-AR; type: cell-based; settings: Cmpd-3 10^−7 to 10^−5 M
How it was run: (§1)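 Rat-1 fibroblasts expressing one α1-AR subtype were plated serum-free at about 2.4 x 10^4 cells/well and rested overnight. They were preincubated 2 h at 37 °C with 10 μM propranolol, 0.1 μM rauwolscine and test compound. IBMX (100–200 μM) and NE or Epi were then added for 2 h, either as an agonist dose-response or at a fixed 10^-4 M. Cells were extracted in 0.1 M HCl for 20 min at RT, centrifuged at 1000 g, and cAMP was measured by EIA.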

[8] = biological target: T2, α1D-AR; assay: cAMP assay in Rat-1 fibroblasts expressing α1D-AR; type: cell-based; settings: Cmpd-3 10^−6, 10^−5 M
How it was run: as §1

[9] = biological target: T1, α1A-AR; assay: Total inositol phosphate assay in Rat-1 fibroblasts expressing α1A-AR; type: cell-based
[10] = test system: α1B-AR; assay: Total inositol phosphate assay, cells expressing α1B-AR; type: cell-based; settings: data not shown
How it was run: (§2)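 Cells expressing a single α1-AR subtype were seeded in DMEM at about 5 x 10^4 cells/well and rested overnight at 37 °C. They were labelled overnight with 3H-inositol, washed, and placed in serum-free DMEM with 10 mM LiCl (final) for 1 h. NE or Epi (one dose per well) plus test compound at one or several concentrations were added for 1 h at 37 °C. Total inositol phosphates were measured by anion-exchange chromatography.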

[11] = biological target: T2, α1D-AR; assay: Total inositol phosphate assay, cells expressing α1D-AR; type: cell-based; settings: data not shown
How it was run: as §2

[12] = test system: phosphorylation of CREB at Ser133; assay: p-CREB; type: cell-based; settings: 10^−8 M; NE 10^−4 M; propranolol and rauwolscine present
[13] = biological target: T1, α1A-AR; assay: 3H-NE binding potentiation, membranes from Rat-1 fibroblasts expressing α1A-AR
[14] = 2.6 mg/kg, q.d., PO; 3 or 6 months of dosing; 3XTG mice; ref Perez, 2021b; cited from earlier work
[15] = test system: 3XTG mice; settings: 2.6 mg/kg, q.d., PO, 3 or 6 months, ref Perez, 2021b; cited from earlier work
[16] = compound 10^−5 M, absence of GTP, 125I-HEAT

## CC(C)Cc1c(OCC2=NCCN2)cccc1N(C)S(C)(=O)=O.Cl [Cmpd-3, N-(3-((4,5-Dihydro-1H-imidazol-2-yl)methoxy)-2-isobutylphenyl)-N-methylmethanesulfonamide hydrochloride]
[1]; 0.5 mM GTP
  extent of inhibition of 125I-HEAT binding at α1A-AR: could not fully inhibit; also recorded: incomplete inhibition
[1]; compound 10^−5 M, absence of GTP
  fraction of receptor in the high affinity state of NE in presence of compound: 55%
[1]; [16]
  effect on NE binding at α1A-AR: stabilizes the high affinity binding site of NE
  effect on binding profile of Epi at α1A-AR: no effect
[2]
  binding at α1B-AR (125I-HEAT competition): did not display any binding; also recorded: does not bind
[3]
  Ki: 30 µM
[3]; α1A-AR versus α1B-/α1D-AR
  difference in binding selectivity between the α1-AR subtypes: 1000 fold
[4]
  extent of inhibition of 3H-RX821002 binding at α2A-AR: fully inhibited
[5]
  Ki: 6 µM
[6]; Epi dose-response, propranolol and rauwolscine present
  effect on Epi-mediated cAMP response at α1A-AR: did not affect
[6]; NE 10^−4 M held constant, compound dose-response
  PAM activity (NE-mediated cAMP potentiation, PAM assay): display PAM effect
[6]; NE dose-response, propranolol and rauwolscine present
  effect on NE-mediated cAMP response at α1A-AR: potentiated; also recorded: increases the Emax
[6]; compound alone, dose-response
  intrinsic (basal) agonist activity, cAMP: cannot stimulate; also recorded: do not show any basal activity
[7]
  effect on NE or Epi-mediated cAMP response at α1B-AR: no effect; also recorded: does not change the potency or the Emax
[8]
  effect on NE or Epi-mediated cAMP response at α1D-AR: no effect; also recorded: does not change the potency or the Emax
[9]
  effect on Epi-mediated inositol phosphate signal at α1A-AR: no effect; also recorded: does not affect
  effect on NE-mediated inositol phosphate signal at α1A-AR: no effect; also recorded: does not affect
[9]; compound alone, dose-response
  intrinsic (basal) agonist activity, inositol phosphate: cannot stimulate; also recorded: do not show any basal activity
[10]
  effect on NE or Epi-mediated IP signal at α1B-AR: no effect
[11]
  effect on NE or Epi-mediated IP signal at α1D-AR: no effect
[12]
  effect on NE-mediated p-CREB levels: significantly potentiated; also recorded: increases
[13]
  EC50: 0.0001 µM
[14]
  effect on systolic blood pressure: failed to change
[15]
  effect on long-term potentiation and cognitive behavior: statistically increased
